Legend:
[1] = Inhibition of PKA at 30 uM by microfluidic mobility shift assay
Outline: (§1)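 Single-concentration screen, singlicate, 30 uM final (diluted from 1 mM DMSO solutions), fluorescently tagged peptide substrate appropriate to each kinase, ATP at apparent Km for each protein. Phosphorylated and unphosphorylated peptides separated electrophoretically; conversion is the phosphorylated peak area over the sum of both peaks. No-inhibitor and no-ATP controls; H89 reference on each plate.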

[2] = biological target: RAC-alpha serine/threonine-protein kinase (Homo sapiens) (UniProt P31749); test: Inhibition of AKT1 at 30 uM by microfluidic mobility shift assay; outline: as §1
Chain of RAC-alpha serine/threonine-protein kinase (Homo sapiens) (P31749 whole entry): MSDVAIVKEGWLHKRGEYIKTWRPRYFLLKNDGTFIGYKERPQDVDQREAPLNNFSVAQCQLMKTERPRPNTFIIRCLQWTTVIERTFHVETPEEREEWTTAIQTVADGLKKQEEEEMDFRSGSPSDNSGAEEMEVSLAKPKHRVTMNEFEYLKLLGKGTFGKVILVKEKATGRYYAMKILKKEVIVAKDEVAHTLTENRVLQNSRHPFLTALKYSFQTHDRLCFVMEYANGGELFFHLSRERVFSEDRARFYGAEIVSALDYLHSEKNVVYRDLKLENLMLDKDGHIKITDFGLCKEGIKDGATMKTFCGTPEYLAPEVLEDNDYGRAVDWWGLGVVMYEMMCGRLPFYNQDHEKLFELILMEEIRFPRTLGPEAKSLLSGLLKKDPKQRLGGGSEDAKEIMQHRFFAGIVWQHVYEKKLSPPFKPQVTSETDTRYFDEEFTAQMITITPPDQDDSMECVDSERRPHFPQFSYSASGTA

[3] = biological target: Insulin receptor (Homo sapiens) (UniProt P06213); test: Inhibition of INSR at 30 uM by microfluidic mobility shift assay; outline: as §1
Chain of Insulin receptor (Homo sapiens) (P06213 28-758 limits assumed): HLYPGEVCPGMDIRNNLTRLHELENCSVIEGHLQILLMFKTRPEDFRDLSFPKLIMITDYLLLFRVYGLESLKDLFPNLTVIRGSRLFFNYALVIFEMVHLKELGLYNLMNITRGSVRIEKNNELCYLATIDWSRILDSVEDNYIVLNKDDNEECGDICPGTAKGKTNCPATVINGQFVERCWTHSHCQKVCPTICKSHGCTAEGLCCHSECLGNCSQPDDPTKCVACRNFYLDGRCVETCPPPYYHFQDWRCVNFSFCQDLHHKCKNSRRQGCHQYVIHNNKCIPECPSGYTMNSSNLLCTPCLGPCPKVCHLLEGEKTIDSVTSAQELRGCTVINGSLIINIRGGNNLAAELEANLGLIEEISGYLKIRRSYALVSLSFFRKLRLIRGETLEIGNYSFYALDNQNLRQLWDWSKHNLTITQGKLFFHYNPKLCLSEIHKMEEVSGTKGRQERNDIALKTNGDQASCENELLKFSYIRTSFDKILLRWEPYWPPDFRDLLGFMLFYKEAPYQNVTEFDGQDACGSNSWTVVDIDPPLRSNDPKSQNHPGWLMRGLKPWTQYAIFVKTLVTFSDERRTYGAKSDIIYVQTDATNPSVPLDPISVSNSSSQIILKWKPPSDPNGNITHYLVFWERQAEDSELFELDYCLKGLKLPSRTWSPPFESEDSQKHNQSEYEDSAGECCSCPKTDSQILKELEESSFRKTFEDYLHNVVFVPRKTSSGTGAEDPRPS
Chain of Insulin receptor (Homo sapiens) (P06213 763-1382 limits assumed): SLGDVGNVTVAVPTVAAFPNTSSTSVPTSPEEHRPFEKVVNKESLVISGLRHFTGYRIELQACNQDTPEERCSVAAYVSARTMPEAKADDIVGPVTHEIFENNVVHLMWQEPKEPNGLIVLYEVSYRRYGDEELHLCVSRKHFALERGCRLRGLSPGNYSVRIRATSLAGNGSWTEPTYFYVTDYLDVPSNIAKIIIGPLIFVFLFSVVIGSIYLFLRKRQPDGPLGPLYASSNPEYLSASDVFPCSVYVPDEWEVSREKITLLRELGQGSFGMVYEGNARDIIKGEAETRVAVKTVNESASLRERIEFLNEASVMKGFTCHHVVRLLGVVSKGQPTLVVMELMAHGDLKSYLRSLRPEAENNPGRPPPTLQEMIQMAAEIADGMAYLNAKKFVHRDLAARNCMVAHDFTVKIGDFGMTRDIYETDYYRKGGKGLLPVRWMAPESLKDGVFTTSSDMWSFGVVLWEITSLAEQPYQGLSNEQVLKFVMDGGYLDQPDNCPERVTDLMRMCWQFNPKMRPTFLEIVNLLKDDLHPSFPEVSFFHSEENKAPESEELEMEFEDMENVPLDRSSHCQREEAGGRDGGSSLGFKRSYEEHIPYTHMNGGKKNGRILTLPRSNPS

[4] = biological target: T1, Aurora kinase A (Homo sapiens) (UniProt O14965); test: Inhibition of AurA at 30 uM by microfluidic mobility shift assay; outline: as §1
T1 sequence (whole entry): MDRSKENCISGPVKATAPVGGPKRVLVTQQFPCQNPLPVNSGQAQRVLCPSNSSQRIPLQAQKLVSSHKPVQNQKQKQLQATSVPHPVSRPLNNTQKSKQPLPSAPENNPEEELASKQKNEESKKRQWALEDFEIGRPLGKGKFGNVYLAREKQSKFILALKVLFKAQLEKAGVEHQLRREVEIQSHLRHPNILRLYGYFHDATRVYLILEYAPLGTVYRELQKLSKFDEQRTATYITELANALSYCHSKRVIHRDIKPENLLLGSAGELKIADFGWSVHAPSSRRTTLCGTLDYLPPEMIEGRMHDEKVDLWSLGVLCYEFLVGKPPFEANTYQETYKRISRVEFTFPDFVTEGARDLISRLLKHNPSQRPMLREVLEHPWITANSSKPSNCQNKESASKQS

[5] = biological target: Glycogen synthase kinase-3 beta (Homo sapiens) (UniProt P49841); test: Inhibition of GSK3B at 30 uM by microfluidic mobility shift assay; outline: as §1
Chain of Glycogen synthase kinase-3 beta (Homo sapiens) (P49841 whole entry, looked up): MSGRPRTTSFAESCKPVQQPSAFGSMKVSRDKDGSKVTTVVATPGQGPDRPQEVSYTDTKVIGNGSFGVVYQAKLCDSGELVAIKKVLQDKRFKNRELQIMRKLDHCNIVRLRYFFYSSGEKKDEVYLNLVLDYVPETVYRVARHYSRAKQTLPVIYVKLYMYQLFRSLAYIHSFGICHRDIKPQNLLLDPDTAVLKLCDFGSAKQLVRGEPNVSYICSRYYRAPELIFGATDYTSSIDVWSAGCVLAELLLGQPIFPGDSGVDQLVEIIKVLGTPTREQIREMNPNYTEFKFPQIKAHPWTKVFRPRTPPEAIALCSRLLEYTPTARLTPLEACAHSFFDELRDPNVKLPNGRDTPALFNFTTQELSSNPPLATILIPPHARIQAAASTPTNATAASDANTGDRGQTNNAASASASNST

[6] = biological target: Ribosomal protein S6 kinase alpha-5 (Homo sapiens) (UniProt O75582); test: Inhibition of MSK1 at 30 uM by microfluidic mobility shift assay; outline: as §1
Chain of Ribosomal protein S6 kinase alpha-5 (Homo sapiens) (O75582 whole entry, looked up): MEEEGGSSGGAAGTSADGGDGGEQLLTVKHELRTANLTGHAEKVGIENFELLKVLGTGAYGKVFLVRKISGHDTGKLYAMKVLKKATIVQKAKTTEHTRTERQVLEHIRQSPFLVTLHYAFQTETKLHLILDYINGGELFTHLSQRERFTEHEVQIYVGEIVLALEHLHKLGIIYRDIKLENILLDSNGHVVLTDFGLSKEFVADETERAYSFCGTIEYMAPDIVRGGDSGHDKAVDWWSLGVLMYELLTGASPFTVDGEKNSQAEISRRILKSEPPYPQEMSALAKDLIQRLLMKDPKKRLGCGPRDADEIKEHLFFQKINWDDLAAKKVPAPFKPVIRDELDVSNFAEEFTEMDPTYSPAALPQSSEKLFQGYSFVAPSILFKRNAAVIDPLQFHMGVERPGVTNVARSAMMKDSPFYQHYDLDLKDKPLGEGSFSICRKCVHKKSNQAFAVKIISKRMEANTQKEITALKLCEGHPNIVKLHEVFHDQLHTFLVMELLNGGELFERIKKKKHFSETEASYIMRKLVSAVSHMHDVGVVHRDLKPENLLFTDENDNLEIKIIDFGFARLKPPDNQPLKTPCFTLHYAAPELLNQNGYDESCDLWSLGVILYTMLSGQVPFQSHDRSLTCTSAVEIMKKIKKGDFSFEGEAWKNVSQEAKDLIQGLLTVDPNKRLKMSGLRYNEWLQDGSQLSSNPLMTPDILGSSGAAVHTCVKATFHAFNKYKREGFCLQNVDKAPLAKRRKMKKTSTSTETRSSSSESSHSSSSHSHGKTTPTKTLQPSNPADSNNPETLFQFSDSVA

[7] = biological target: Serine/threonine-protein kinase Chk2 (Homo sapiens, UniProt O96017); test: Inhibition of CHK2 at 30 uM by microfluidic mobility shift assay; outline: as §1
Chain of Serine/threonine-protein kinase Chk2 (O96017 whole entry): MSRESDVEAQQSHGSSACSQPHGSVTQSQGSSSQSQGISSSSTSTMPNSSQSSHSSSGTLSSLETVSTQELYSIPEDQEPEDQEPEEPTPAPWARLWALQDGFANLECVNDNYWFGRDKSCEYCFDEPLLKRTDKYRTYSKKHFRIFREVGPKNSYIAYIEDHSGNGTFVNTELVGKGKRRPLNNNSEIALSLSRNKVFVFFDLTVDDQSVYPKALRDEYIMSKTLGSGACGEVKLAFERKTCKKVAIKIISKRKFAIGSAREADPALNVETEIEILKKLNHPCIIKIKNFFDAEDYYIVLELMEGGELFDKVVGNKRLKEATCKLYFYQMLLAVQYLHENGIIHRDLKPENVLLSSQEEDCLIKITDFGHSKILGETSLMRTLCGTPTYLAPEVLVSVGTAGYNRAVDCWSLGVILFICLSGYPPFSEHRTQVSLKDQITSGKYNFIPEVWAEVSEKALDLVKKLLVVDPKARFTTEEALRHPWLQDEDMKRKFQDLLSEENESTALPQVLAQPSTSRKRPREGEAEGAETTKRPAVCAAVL

[8] = biological target: T2, Serine/threonine-protein kinase D2 (Homo sapiens) (UniProt Q9BZL6); test: Inhibition of PKD2 at 30 uM by microfluidic mobility shift assay; outline: as §1
T2 sequence (whole entry): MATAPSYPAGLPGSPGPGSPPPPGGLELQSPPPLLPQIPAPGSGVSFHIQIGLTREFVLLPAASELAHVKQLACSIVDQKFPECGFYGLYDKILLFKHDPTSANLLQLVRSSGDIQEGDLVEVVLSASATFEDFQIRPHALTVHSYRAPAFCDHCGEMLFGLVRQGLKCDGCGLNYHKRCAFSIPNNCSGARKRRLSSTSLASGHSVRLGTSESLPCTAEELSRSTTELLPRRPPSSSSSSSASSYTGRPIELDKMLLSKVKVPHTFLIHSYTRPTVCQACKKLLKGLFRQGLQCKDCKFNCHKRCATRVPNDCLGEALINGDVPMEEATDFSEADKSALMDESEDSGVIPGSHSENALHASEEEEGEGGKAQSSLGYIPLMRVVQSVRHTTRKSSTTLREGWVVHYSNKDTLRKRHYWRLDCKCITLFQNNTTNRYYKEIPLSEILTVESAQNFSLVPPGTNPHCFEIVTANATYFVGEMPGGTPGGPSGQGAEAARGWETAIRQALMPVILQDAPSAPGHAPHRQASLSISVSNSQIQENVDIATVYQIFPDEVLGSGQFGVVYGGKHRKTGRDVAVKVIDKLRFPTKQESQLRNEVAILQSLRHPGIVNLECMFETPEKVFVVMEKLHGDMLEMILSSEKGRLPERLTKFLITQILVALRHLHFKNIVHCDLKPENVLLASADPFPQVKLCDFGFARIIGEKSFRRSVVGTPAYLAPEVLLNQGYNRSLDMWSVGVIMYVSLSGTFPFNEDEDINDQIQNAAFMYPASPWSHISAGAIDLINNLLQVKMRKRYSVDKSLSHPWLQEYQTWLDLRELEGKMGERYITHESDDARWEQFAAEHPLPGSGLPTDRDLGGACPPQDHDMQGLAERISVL

[9] = biological target: T3, MAP kinase-activated protein kinase 5 (Homo sapiens) (UniProt Q8IW41); test: Inhibition of PRAK1 at 30 uM by microfluidic mobility shift assay; outline: as §1
T3 sequence (whole entry): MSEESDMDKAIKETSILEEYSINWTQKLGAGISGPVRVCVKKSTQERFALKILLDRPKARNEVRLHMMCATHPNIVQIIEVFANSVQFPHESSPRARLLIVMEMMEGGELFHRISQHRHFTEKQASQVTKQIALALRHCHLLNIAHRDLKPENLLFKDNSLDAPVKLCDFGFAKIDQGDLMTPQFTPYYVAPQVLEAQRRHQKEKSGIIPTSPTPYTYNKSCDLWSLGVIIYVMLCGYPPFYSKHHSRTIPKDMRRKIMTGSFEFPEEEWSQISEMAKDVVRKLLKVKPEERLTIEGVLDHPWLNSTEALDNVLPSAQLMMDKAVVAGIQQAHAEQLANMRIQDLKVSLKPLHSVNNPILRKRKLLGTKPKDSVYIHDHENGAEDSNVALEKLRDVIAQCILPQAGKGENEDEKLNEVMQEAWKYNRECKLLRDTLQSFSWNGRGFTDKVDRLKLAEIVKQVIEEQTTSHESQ

[10] = biological target: Tyrosine-protein kinase Lck (Homo sapiens, UniProt P06239); test: Inhibition of LCK at 30 uM by microfluidic mobility shift assay; outline: as §1
[11] = biological target: Mitogen-activated protein kinase 1 (Homo sapiens) (UniProt P28482); test: Inhibition of ERK2 at 30 uM by microfluidic mobility shift assay; outline: as §1
Chain of Mitogen-activated protein kinase 1 (Homo sapiens) (P28482 whole entry): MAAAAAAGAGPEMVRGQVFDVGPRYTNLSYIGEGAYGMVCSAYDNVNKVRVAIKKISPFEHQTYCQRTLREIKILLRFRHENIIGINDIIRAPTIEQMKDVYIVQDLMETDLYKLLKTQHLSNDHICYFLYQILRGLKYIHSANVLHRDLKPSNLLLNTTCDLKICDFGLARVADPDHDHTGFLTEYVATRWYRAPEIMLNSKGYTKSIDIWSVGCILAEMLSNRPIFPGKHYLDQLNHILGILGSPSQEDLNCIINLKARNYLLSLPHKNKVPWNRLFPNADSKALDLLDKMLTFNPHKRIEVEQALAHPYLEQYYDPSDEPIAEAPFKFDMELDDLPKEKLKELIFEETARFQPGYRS

[12] = biological target: Tyrosine-protein kinase Lyn (Homo sapiens, UniProt P07948); test: Inhibition of LYN at 30 uM by microfluidic mobility shift assay; outline: as §1
Chain of Tyrosine-protein kinase Lyn (P07948 2-512 limits assumed): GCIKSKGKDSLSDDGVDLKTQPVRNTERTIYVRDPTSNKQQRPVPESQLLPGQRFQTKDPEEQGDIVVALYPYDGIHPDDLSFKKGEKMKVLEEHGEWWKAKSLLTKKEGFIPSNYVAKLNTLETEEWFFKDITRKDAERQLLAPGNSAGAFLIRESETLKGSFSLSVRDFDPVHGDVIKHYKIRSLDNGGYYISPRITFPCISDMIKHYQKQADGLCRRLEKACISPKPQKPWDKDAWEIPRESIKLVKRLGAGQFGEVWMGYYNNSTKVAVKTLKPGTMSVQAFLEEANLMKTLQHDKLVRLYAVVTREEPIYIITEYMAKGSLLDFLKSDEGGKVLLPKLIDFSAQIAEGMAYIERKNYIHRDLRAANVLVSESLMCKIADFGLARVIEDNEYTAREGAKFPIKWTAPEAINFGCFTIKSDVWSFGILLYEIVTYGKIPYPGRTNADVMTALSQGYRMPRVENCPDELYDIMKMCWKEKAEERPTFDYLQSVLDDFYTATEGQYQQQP

[13] = biological target: Proto-oncogene tyrosine-protein kinase Src (Homo sapiens, UniProt P12931); test: Inhibition of SRC at 30 uM by microfluidic mobility shift assay; outline: as §1
Chain of Proto-oncogene tyrosine-protein kinase Src (P12931 2-536 limits assumed): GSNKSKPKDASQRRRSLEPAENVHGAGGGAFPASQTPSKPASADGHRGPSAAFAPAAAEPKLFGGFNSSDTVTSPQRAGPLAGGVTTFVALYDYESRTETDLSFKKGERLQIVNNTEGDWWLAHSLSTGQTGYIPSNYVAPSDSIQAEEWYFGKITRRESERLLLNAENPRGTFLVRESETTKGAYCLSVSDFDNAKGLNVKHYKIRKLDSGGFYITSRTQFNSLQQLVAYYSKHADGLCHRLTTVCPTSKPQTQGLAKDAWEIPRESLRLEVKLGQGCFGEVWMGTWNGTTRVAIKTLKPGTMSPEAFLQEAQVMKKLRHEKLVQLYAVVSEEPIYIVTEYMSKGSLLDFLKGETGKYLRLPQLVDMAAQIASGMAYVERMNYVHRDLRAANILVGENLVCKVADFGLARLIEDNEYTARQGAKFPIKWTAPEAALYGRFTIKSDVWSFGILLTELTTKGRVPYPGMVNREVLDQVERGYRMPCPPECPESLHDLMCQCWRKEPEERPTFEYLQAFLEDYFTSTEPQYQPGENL

Row | inhibition [1] | inhibition [2] | inhibition [3] | inhibition [4] | inhibition [5] | inhibition [6] | inhibition [7] | inhibition [8] | inhibition [9] | inhibition [10] | inhibition [11] | inhibition [12] | inhibition [13] | Compound
1 | 2% | -3% | -3% | 12% | 23% | 1% | 7% | -7% | 0% | 7% | 6% | 12% | 6% | Nc1n[nH]c2c3c([nH]c(=O)c12)CCCC3
2 | 48% | 4% | 20% | 49% | 58% | 49% | 52% | 17% | 10% | 48% | 15% | 49% | 62% | COc1cccc(-c2cc3[nH]nc(N)c3c(=O)[nH]2)c1
3 | -6% | 16% | 0% | 10% | 14% | 6% | -3% | 28% | 12% | 75% | 3% | 90% | 89% | COc1ccc(-c2cc3nn(-c4ccccc4)c(N)c3c(=O)[nH]2)cc1
4 | 7% | -5% | 6% | 17% | 61% | 2% | 31% | 25% | 6% | 22% | 22% | 26% | 30% | COc1cccc(-c2cc3c(c(N)nn3C)c(=O)[nH]2)c1
5 | -2% | 1% | -6% | -8% | 13% | 4% | -1% | 8% | 0% | 4% | 3% | 1% | -2% | Cc1cc2c(c(NS(C)(=O)=O)nn2C)c(=O)[nH]1
6 | -3% | 10% | 5% | 37% | 41% | -4% | 18% | 16% | -1% | 15% | 0% | 40% | 37% | Nc1c2c(=O)[nH]c(-c3ccccc3)cc2nn1-c1ccccn1
7 | 3% | 10% | 2% | -9% | 0% | 3% | 6% | 14% | 1% | -1% | 1% | -1% | 2% | COc1ccc(S(=O)(=O)Nc2nn(C)c3cc(C)[nH]c(=O)c23)c(OC)c1
8 | 86% | 36% | 9% | 84% | 55% | 87% | 33% | 14% | 10% | 48% | 6% | 45% | 33% | Cc1cc2[nH]nc(N)c2c(N2CCCCC2)n1
9 | 0% | 4% | 4% | 30% | 11% | 4% | 3% | 15% | 2% | 91% | 6% | 97% | 98% | Nc1c2c(=O)[nH]c(-c3ccccn3)cc2nn1-c1ccccc1
10 | 98% | 9% | 17% | 51% | 42% | 83% | 68% | 15% | 11% | 74% | -2% | 76% | 85% | CN1CCN(c2ccc(-c3cc4[nH]nc(N)c4c(=O)[nH]3)cc2)CC1
11 | 10% | 13% | 2% | 31% | 58% | 13% | 18% | 21% | 13% | 11% | 7% | 19% | 15% | COc1ccc(-c2c(C)[nH]c(=O)c3c(N)nn(C)c23)cc1
12 | 4% | 7% | -2% | 0% | -6% | 4% | -2% | 8% | 1% | 1% | 2% | 5% | 3% | Cc1cc2c(c(N)nn2C)c(N2CC[C@H](O)C2)n1
13 | -3% | 8% | 1% | 10% | 3% | 0% | 8% | 1% | 1% | 9% | 0% | 4% | 3% | COCCNc1nc(-c2ccccc2)cc2c1c(N)nn2C
14 | 6% | 15% | -2% | 7% | 3% | 7% | 16% | 20% | 6% | 72% | 13% | 86% | 87% | COc1ccccc1-c1cc2nn(-c3ccccc3)c(N)c2c(=O)[nH]1
15 | -3% | 11% | 3% | 4% | 1% | 4% | 3% | 5% | 5% | -1% | 8% |  | 9% | Cc1cc2c(c(N)nn2C)c(=O)[nH]1

Source: ChEMBL document CHEMBL1811853, “Design and evaluation of 3-aminopyrazolopyridinone kinase inhibitors inspired by the natural product indirubin” (Bioorg Med Chem, 2011)
